According to ChEMBL document CHEMBL3232795, “Using 'biased-privileged' scaffolds to identify lysine methyltransferase inhibitors” (Bioorg Med Chem, 2014):
Calls of active or inactive are those of the source. The calls are words filed in the database; no cut-off is given here.

What follows are compounds tested against T1, Histone-lysine N-methyltransferase EHMT2 (Homo sapiens, UniProt Q96KQ7) (assay: Inhibition of C-terminal GST-tagged human G9a-mediated-methylation of histone3 expressed in Escherichia coli BL21(DE3) by scintillation proximity assay).
T1 sequence (Q96KQ7 whole entry): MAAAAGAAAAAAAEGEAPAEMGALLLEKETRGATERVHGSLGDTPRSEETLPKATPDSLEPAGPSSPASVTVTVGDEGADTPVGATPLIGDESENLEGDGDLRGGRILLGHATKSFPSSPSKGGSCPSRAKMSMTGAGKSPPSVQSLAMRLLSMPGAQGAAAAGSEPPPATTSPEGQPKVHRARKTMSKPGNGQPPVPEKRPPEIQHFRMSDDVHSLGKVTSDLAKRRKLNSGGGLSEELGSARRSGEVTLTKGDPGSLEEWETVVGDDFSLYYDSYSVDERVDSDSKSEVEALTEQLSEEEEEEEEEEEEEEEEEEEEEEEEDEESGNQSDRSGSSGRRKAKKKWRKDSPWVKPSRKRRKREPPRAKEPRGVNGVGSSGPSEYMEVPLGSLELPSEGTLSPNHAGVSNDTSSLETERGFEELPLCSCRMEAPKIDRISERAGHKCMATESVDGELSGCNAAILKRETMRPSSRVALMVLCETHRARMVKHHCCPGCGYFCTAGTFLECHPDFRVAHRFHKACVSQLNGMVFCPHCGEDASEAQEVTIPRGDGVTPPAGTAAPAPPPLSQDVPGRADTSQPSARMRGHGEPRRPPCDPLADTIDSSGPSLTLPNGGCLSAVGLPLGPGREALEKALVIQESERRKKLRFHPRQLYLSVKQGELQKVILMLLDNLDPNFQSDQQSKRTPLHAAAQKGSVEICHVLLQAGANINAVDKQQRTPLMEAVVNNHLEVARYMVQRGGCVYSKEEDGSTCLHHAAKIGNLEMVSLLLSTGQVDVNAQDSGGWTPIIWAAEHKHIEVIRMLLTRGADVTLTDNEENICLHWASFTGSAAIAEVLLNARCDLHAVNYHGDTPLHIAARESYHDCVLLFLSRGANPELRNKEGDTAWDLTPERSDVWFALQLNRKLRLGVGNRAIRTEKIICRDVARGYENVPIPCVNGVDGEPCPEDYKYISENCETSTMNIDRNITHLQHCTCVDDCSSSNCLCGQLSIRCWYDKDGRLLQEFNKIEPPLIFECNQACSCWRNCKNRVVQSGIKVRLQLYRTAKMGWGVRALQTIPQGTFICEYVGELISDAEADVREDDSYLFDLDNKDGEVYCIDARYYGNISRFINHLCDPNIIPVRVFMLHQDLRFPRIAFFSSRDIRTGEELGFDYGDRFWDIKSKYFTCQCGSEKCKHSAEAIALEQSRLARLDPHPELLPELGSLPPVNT

SMILES | IC50 [µM]
O=C(O)c1cccc(NCc2cccc(-n3ccc4c(-c5ccc(C(F)(F)F)cc5)cccc43)c2)c1 | 26.4

What follows are compounds tested against T2, Histone-lysine N-methyltransferase SETD7 (Homo sapiens) (UniProt Q8WTS6) (assay: Inhibition of methyl-transferase activity in GST-tagged recombinant SET7/9 (unknown origin) expressed in Escherichia coli BL21 using H3(1-20)-cys-biotin as substrate at 40 uM preincubated for 5 mins followed by substrate addition by ELISA relative to control).
T2 sequence (whole entry): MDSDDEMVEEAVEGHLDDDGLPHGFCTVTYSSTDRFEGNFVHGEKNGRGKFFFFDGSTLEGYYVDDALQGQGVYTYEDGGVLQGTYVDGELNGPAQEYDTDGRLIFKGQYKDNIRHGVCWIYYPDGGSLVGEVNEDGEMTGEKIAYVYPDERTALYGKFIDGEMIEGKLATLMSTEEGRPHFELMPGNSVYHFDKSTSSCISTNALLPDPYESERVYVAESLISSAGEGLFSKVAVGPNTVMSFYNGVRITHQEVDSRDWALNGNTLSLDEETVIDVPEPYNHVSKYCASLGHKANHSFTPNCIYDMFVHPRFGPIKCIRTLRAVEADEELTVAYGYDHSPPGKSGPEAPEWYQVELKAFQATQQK
Method in brief: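 GST-fused SET7 (residues 52–366), expressed in bacteria. Enzyme at 2.8 nM with SAM (300 nM) in Tris pH 8.0 buffer (4% DMSO, BSA, EDTA, DTT, Triton X-100) on streptavidin plates, preincubated with compound 5 min at room temperature. Biotinylated H3(1–20)-cys substrate (900 nM) added, 5 min at 30 °C. Stopped with acetate pH 5.0. H3K4me1 detected with antibody, HRP secondary and chemiluminescence; signal given relative to DMSO control.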

SMILES | inhibition
O=C(O)c1cccc(SCc2cccc(-n3ccc4c(-c5ccccc5)cccc43)c2)c1 | 50%
Cc1ccc(-c2cccc3c2ccn3-c2cccc(CNc3cccc(C(=O)O)c3)c2)cc1 | Active
O=C(O)c1cccc(NCc2cccc(-n3ccc4c(-c5ccc6ccccc6c5)cccc43)c2)c1 | Active
O=C(O)c1cccc(NCc2cccc(-n3ccc4c(-c5ccccc5)cccc43)c2)c1 | 50%
CC(=O)Nc1ccc(-c2cccc3c2ccn3-c2cccc(CNc3cccc(C(=O)O)c3)c2)cc1 | Active
O=C(O)c1cccc(SCc2cccc(-n3ccc4cc(Br)ccc43)c2)c1 | Active
N[C@@H](CCSCc1cccc(-n2ccc3cc(Br)ccc32)c1)C(=O)O | 12%
O=C(O)c1cccc(NCc2cccc(-n3ccc4c(-c5ccc(C(F)(F)F)cc5)cccc43)c2)c1 | Active
O=C(O)c1ccc(-c2cccc3c2ccn3-c2cccc(CNc3cccc(C(=O)O)c3)c2)cc1 | inactive
O=C(O)CCCSCc1cccc(-n2ccc3cc(Br)ccc32)c1 | Active
O=C(O)c1cccc(SCc2cccc(-n3ccc4c(Br)cccc43)c2)c1 | Active

The compounds below were run against T2, Histone-lysine N-methyltransferase SETD7 (Homo sapiens) (assay: Inhibition of SET7 (unknown origin)-mediated methylation of histone H3(1-20)cys-biotin at 15 to 50 uM after 5 mins by scintillation proximity assay in presence of [3H]-S-adenosyl-methionine).
Method in brief: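 SET7 (25 nM) with biotinylated H3(1–20)-cys peptide (900 nM) and compound (2% DMSO final) in Tris pH 8.5 buffer with BSA, EDTA and DTT, 5 min at 30 °C. Started with SAM (2 µM) carrying trace 3H-SAM (0.2 µM), 8 min at 30 °C. Quenched onto streptavidin SPA beads in acetate pH 5.0 with excess cold SAM, then counted. Background-subtracted CPM expressed as percent of DMSO control. Tested twice.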

SMILES | inhibition
O=C(O)c1ccccc1S(=O)(=O)Nc1cccc(-n2ccc3c(-c4ccc(C(F)(F)F)cc4)cccc32)c1 | Active
O=[N+]([O-])c1cccc(S(=O)(=O)Nc2cccc(-n3ccc4c(-c5ccc(C(F)(F)F)cc5)cccc43)c2)c1 | Active
O=C(O)c1cccc(NCc2ccc(-n3ccc4c(-c5ccc(C(F)(F)F)cc5)ncnc43)s2)c1 | Active
O=C(O)c1cccc(NCc2cccc(-n3cnc4c(-c5ccc(C(F)(F)F)cc5)cccc43)c2)c1 | Active
O=[N+]([O-])c1ccc(S(=O)(=O)Nc2cccc(-n3ccc4c(-c5ccc(C(F)(F)F)cc5)cccc43)c2)cc1 | Active
O=C(O)c1cccc(NCc2cccc(-n3ccc4c(-c5ccc(C(F)(F)F)cc5)ncnc43)c2)c1 | Active
O=C(O)c1cccc(NCc2cccc(-n3ncc4cc(-c5ccc(C(F)(F)F)cc5)ccc43)c2)c1 | Active
O=C(O)c1cccc(CNc2cccc(-n3ccc4c(-c5ccc(C(F)(F)F)cc5)ncnc43)c2)c1 | Active
O=C(O)c1cccc(NCc2cccc(-n3ccc4cc(-c5ccc(C(F)(F)F)cc5)ccc43)c2)c1 | Active
Cc1cc(O)c(C(=O)O)cc1S(=O)(=O)Nc1cccc(-n2ccc3c(-c4ccc(C(F)(F)F)cc4)cccc32)c1 | Active
O=C(O)c1cccc(NCc2cccc(-n3ccc4cc(-c5ccc(C(F)(F)F)cc5)cnc43)c2)c1 | Active
O=C(O)c1cccc(NCc2cccc(-n3ccc4c(-c5ccc(C(F)(F)F)cc5)cccc43)c2)c1 | Active
CS(=O)(=O)c1ccc(S(=O)(=O)Nc2cccc(-n3ccc4c(-c5ccc(C(F)(F)F)cc5)cccc43)c2)cc1 | Active
CC(=O)Nc1nc(C)c(S(=O)(=O)Nc2cccc(-n3ccc4c(-c5ccc(C(F)(F)F)cc5)cccc43)c2)s1 | Active
O=[N+]([O-])c1ccccc1S(=O)(=O)Nc1cccc(-n2ccc3c(-c4ccc(C(F)(F)F)cc4)cccc32)c1 | Active
O=C(O)c1cccc(S(=O)(=O)Nc2cccc(-n3ccc4c(-c5ccc(C(F)(F)F)cc5)cccc43)c2)c1 | Active
O=C(O)c1ccc(S(=O)(=O)Nc2cccc(-n3ccc4c(-c5ccc(C(F)(F)F)cc5)cccc43)c2)cc1 | Active
